For one compound, inhibition, Kd and Ratio results are on record in ChEMBL document CHEMBL4118269 (J Med Chem, 2018).

Series [1] deals with T1, Lanosterol 14-alpha demethylase (Candida albicans (strain SC5314 / ATCC MYA-2876) (Yeast), UniProt P10613). As to the kind of experiment: Inhibition of Candida albicans CYP51 assessed as reduction in [3-3H]lanosterol 14alpha-demethylation at 0.75 uM preincubated for 60 secs followed by NADPH addition measured after 60 mins by RP-HPLC analysis relative to control. To be noted: 1 h. A digest of the protocol:
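C. albicans CYP51 expressed in E. coli and purified, 0.5 μM, with 1.0 μM rat NADPH-P450 reductase, dilauroylphosphatidylcholine and isocitrate dehydrogenase/isocitrate regeneration in 50 mM potassium phosphate pH 7.2, 10% glycerol, 0.1% Triton X-100. Substrate 25 μM final; inhibitor:enzyme:substrate 1.5:1:50. 37 °C, started with 100 μM NADPH. Sterols extracted with EtOAc, radio-HPLC. Triplicate, mean ± SD.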

The target of series [2] is Lanosterol 14-alpha demethylase (Aspergillus) (UniProt B8NUK6+Q9P8R0+G4WW85). As to the kind of experiment: Inhibition of Aspergillus fumigatus CYP51 assessed as reduction in [3-3H]eburicol 14alpha-demethylation at 0.75 uM preincubated for 60 secs followed by NADPH addition measured after 60 mins by RP-HPLC analysis relative to control. A digest of the protocol:
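E. coli-expressed, purified CYP51 (0.5 μM) with rat NADPH-P450 reductase (1.0 μM), 100 μM dilauroylphosphatidylcholine, isocitrate dehydrogenase/isocitrate NADPH regeneration, in 50 mM K phosphate pH 7.2 with 10% glycerol and 0.1% Triton X-100. [3-3H]eburicol 25 μM final, inhibitor 0.75 μM final (1.5:1:50 inhibitor:enzyme:substrate), 37 °C. Started with 100 μM NADPH, 60 min, EtOAc extraction, radio-HPLC. Percent inhibition, triplicate, mean ± SD.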

In series [3] the target is T1, Lanosterol 14-alpha demethylase. Put plainly: Binding affinity to Candida albicans CYP51 by spectral titration method. The following applies: read-out: Kd(app). An outline of the steps: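 Purified CYP51 at 0.5 μM in 5 cm path cuvettes, titrated from 0.2 mM DMSO stocks over 0.1–0.8 μM ligand. Kd obtained by fitting to the quadratic tight-binding equation using total ligand and enzyme concentrations.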

The target in series [4] is T2, Lanosterol 14-alpha demethylase (Aspergillus, UniProt B8NUK6+G4WW85+Q9P8R0).
T2 sequence (B8NUK6 whole entry): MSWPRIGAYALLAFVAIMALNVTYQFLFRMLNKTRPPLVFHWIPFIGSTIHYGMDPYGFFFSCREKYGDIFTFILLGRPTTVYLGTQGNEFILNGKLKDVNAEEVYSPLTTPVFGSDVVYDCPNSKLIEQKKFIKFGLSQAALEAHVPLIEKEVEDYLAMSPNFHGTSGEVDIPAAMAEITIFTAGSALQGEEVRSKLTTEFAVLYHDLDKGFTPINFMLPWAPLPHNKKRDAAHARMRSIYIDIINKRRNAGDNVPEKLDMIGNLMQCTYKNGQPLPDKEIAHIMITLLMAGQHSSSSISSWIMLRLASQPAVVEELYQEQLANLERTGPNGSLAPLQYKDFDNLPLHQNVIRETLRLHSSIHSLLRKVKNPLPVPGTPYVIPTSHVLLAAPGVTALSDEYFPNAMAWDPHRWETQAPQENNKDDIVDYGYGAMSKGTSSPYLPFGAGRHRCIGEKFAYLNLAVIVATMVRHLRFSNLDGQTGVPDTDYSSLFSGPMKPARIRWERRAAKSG
T2 sequence (Q9P8R0 whole entry): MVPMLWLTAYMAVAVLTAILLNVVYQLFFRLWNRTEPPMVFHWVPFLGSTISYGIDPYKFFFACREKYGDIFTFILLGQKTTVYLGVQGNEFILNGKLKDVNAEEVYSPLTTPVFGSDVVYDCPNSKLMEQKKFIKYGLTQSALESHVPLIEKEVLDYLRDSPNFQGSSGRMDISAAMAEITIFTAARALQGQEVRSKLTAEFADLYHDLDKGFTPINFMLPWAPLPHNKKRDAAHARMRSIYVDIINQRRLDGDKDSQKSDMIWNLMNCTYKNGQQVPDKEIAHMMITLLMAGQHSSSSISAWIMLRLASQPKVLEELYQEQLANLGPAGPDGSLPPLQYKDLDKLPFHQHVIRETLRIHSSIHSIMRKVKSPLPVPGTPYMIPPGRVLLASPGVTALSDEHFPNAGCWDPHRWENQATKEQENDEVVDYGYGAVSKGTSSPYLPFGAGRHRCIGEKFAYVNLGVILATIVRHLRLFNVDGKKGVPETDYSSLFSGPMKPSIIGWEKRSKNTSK
T2 sequence (G4WW85 whole entry): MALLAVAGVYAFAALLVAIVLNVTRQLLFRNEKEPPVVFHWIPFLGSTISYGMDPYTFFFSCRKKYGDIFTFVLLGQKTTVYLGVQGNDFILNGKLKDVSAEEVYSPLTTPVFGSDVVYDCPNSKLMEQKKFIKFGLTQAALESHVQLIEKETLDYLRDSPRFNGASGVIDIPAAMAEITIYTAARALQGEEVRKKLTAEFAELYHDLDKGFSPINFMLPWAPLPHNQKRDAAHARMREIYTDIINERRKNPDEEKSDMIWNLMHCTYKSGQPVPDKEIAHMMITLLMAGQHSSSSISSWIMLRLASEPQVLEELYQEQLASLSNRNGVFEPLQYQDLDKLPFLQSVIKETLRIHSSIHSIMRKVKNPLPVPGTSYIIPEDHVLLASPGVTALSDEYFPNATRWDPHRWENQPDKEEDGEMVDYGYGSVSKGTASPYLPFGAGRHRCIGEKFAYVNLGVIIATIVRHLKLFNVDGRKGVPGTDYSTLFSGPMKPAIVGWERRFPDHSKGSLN
As to the kind of experiment: Binding affinity to Aspergillus fumigatus CYP51 by spectral titration method. The following applies: read-out: Kd(app). An outline of the steps:
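Purified CYP51 at 0.5 μM in 5 cm path cuvettes, titrated from 0.2 mM DMSO stocks over 0.1–0.8 μM ligand. Type II red shift of the Soret band (417 to 424 nm) followed as ΔA (Amax−Amin) in difference spectra. Kd obtained by fitting to the quadratic tight-binding equation using total ligand and enzyme concentrations.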

The target in series [5] is T1, Lanosterol 14-alpha demethylase. Put plainly: Potency index, ratio of VNI Kd(app) to compound Kd(app) for Candida albicans CYP51.

T1 sequence (P10613 whole entry): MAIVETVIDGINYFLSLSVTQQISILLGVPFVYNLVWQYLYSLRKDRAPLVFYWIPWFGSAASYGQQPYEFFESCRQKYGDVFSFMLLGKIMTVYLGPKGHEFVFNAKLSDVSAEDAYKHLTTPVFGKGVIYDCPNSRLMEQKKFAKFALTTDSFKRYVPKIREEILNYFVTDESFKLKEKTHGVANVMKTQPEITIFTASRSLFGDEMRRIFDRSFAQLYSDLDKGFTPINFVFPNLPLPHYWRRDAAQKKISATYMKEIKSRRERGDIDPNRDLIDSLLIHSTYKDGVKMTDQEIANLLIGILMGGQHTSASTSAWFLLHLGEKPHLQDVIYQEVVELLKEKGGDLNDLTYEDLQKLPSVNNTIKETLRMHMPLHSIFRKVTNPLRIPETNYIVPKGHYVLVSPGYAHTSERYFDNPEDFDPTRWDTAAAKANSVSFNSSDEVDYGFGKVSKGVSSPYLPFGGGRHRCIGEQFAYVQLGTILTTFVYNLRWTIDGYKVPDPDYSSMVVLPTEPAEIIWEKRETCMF

A word on the inhibition: it is the relative decrease from the control value, in per cent. For `CC[C@@H]([C@H](C)O)n1ncn(-c2ccc(N3CCN(c4ccc(OC[C@@H]5CO[C@@](Cn6cncn6)(c6ccc(F)cc6F)C5)cc4)CC3)cc2)c1=O` [POSACONAZOLE], in series [1], the inhibition at 0.75 µM stood at 98%. In series [2], the inhibition was 93%. For the same compound, the Kd worked out at 81 nM in series [3] and 131 nM in series [4]. In series [5], the Ratio is reported as 3.5.
